Experimental data: ChEMBL document CHEMBL4732116, “Discovery of novel CA-4 analogs as dual inhibitors of tubulin polymerization and PD-1/PD-L1 interaction for cancer treatment” (Eur J Med Chem, 2021)
Calls of active or inactive are those of the source. The calls are words filed in the database; no cut-off is given here.

Tests used:
[1] = system: HepG2; assay: Antiproliferative activity against human HepG2 cells assessed as reduction in cell viability measured after 48 hrs by CCK8 assay; assay type: functional, cell-based; details: HepG2, 48 h
Summary of the method: (§1)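 Cells pre-incubated 24 h at 37 °C, 5% CO2, then exposed to compounds over a concentration range in medium with 0.1% DMSO for a further 48 h at 37 °C. CCK-8 read-out as absorbance at 450 nm. IC50 taken from dose-response curves. Three independent experiments.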

[2] = system: MC-38; assay: Antiproliferative activity against mouse MC38 cells assessed as reduction in cell viability measured after 48 hrs by CCK8 assay; assay type: functional, cell-based; details: MC-38, 48 h; summary of the method: as §1
[3] = system: HeLa; assay: Antiproliferative activity against human HeLa cells assessed as reduction in cell viability measured after 48 hrs by CCK8 assay; assay type: functional, cell-based; summary of the method: as §1
[4] = system: B16-F10; assay: Antiproliferative activity against mouse B16-F10 cells assessed as reduction in cell viability measured after 48 hrs by CCK8 assay; assay type: functional, cell-based; details: B16-F10, 48 h; summary of the method: as §1
[5] = Antiproliferative activity against human A549/PTX cells assessed as reduction in cell viability measured after 48 hrs by CCK8 assay; assay type: functional, cell-based; details: A549/Taxol; summary of the method: as §1
[6] = system: HEK293; assay: Cytotoxicity against HEK293 cells assessed as reduction in cell viability measured after 48 hrs by CCK8 assay; assay type: cell-based; details: Homo sapiens, HEK293, 48 h; summary of the method: as §1
[7] = system: NCM460; assay: Cytotoxicity against human NCM460 cells assessed as reduction in cell viability measured after 48 hrs by CCK8 assay; assay type: cell-based; details: NCM460, 48 h; summary of the method: as §1
[8] = target: Programmed cell death protein 1/Programmed cell death 1 ligand 1 (Homo sapiens, UniProt Q9NZQ7); assay: Inhibition of PD1/PDL1 (unknown origin) protein-protein interaction measured after 15 mins by HTRF assay; assay type: protein-complex assay
Chain of Programmed cell death protein 1/Programmed cell death 1 ligand 1 (Q15116 whole entry): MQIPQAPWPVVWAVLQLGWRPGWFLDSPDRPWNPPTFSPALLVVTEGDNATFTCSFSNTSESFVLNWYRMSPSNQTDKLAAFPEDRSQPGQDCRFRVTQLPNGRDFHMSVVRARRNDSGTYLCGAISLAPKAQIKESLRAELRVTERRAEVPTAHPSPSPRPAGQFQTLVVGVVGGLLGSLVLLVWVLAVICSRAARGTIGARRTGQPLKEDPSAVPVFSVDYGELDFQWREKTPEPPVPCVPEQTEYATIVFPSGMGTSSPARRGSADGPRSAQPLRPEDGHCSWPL
Chain of Programmed cell death protein 1/Programmed cell death 1 ligand 1 (Q9NZQ7 whole entry): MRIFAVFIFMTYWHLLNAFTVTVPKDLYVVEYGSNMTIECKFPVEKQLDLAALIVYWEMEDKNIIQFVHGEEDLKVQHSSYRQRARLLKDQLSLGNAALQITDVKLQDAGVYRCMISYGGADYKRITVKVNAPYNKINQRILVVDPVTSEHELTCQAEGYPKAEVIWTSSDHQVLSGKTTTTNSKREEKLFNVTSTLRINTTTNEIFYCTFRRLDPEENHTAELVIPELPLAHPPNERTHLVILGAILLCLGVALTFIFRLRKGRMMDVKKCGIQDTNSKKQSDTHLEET

[9] = (§2) Inhibition of pig brain tubulin polymerization by spectrophotometric method; assay type: tissue-based, Sus scrofa
Summary of the method: (§3)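 Pig brain tubulin (three assembly/disassembly cycles, phosphocellulose P11 purification) mixed with compound at various concentrations in PEM buffer (100 mM PIPES, 1 mM MgCl2, 1 mM EGTA) with 1 mM GTP, 5% glycerol; polymerization read at 340 nm, 37 °C; plateau absorbance used.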

[10] = target: Tubulin (Homo sapiens) (UniProt P68371+Q9H4B7+P0DPH7+P68366+Q13509+Q71U36+P04350+Q3ZCM7+P07437+P68363+Q9BQE3+Q6PEY2+Q13885+Q9BVA1+Q9BUF5); assay: Disruption of microtubule network in human HepG2 cells at 5 uM measured after 24 hrs by immunofluorescence assay; assay type: cell-based
Summary of the method: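 HepG2 cells on glass coverslips, treated 24 h after plating for 24 h (vehicle 0.1% DMSO). Fixed 15 min in 4% formaldehyde, permeabilized 5 min in 0.2% Triton X-100, blocked 30 min in 5% BSA. Immunostained with anti-tubulin antibody, then imaged by confocal laser scanning.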

[11] = organism: Sus scrofa; assay: as §2; assay type: tissue-based; summary of the method: as §3

| Structure (SMILES) | IC50 [1] | IC50 [3] | IC50 [4] | IC50 [9] | inhibition [10] | IC50 [2] | IC50 [5] | IC50 [6] | IC50 [7] | IC50 [8] | inhibition [11] |
| --- | --- | --- | --- | --- | --- | --- | --- | --- | --- | --- | --- |
| COc1ccc(/C=C\c2cc(OC)c(OC)c(OC)c2)cc1OCc1ccc(CN2C[C@H](O)C[C@@H]2C(=O)O)cc1 | > 10 µM | > 10 µM | > 10 µM | – | – | > 10 µM | > 20 µM | > 50 µM | > 50 µM | > 100 µM | – |
| COc1ccc(/C=C\c2cc(OC)c(OC)c(OC)c2)cc1O [COMBRETASTATIN A4] | 0.59 µM | 0.06 µM | 0.05 µM | 4.31 µM | – | 0.08 µM | 0.62 µM | 11 µM | 12 µM | > 100 µM | – |
| COc1ccc(/C=C\c2cc(OC)c(OC)c(OC)c2)cc1OCc1ccc(CN2CCCC[C@@H]2C(=O)O)cc1 | > 10 µM | > 10 µM | > 10 µM | – | – | > 10 µM | > 20 µM | 42 µM | > 50 µM | > 100 µM | – |
| COc1ccc(/C=C\c2cc(OC)c(OC)c(OC)c2)cc1OCc1ccc(C=O)cc1 | – | – | – | – | Active | – | – | – | – | – | – |
| COc1ccc(/C=C\c2cc(OC)c(OC)c(OC)c2)cc1OCc1ccc(CN2CCCC[C@H]2C(=O)O)cc1 | > 10 µM | > 10 µM | > 10 µM | > 200 µM | – | > 10 µM | > 20 µM | > 50 µM | > 50 µM | > 100 µM | – |
| COc1ccc(/C=C\c2cc(OC)c(OC)c(OC)c2)cc1OCc1ccc(CN2CC(C(=O)O)C2)cc1 | > 10 µM | 6.5 µM | > 10 µM | – | – | > 10 µM | > 20 µM | > 50 µM | > 50 µM | 42 µM | – |
| COc1ccc(/C=C\c2cc(OC)c(OC)c(OC)c2)cc1OCc1ccc(CN[C@H](C(=O)O)[C@@H](C)O)cc1 | > 10 µM | > 10 µM | 5.4 µM | – | – | > 10 µM | > 20 µM | > 50 µM | > 50 µM | 50.7 µM | – |
| COc1ccc(/C=C\c2cc(OC)c(OC)c(OC)c2)cc1OCc1ccc(CN[C@H](C(=O)O)[C@H](C)O)cc1 | > 10 µM | > 10 µM | > 10 µM | – | – | > 10 µM | > 20 µM | > 50 µM | > 50 µM | 58.6 µM | – |
| CC(=O)O[C@H]1C(=O)[C@@]2(C)[C@H]([C@H](OC(=O)c3ccccc3)[C@]3(O)C[C@H](OC(=O)[C@H](O)[C@@H](NC(=O)c4ccccc4)c4ccccc4)C(C)=C1C3(C)C)[C@]1(OC(C)=O)CO[C@@H]1C[C@@H]2O | – | – | – | – | – | – | – | – | – | – | inactive |

More lines, main results first:

| IC50 [1] | IC50 [3] | IC50 [4] | IC50 [9] | inhibition [10] | Structure (SMILES) | IC50 [2] | IC50 [5] | IC50 [6] | IC50 [7] | IC50 [8] | inhibition [11] |
| --- | --- | --- | --- | --- | --- | --- | --- | --- | --- | --- | --- |
| 2.4 µM | 7.6 µM | 6.6 µM | – | – | COc1ccc(/C=C\c2cc(OC)c(OC)c(OC)c2)cc1OCc1ccc(CO)cc1 | 5.7 µM | 12 µM | 37 µM | > 50 µM | > 100 µM | – |
| 6.1 µM | 6.4 µM | 2.5 µM | 60.7 µM | – | COc1ccc(/C=C\c2cc(OC)c(OC)c(OC)c2)cc1OCc1ccc(CNCCNC(C)=O)cc1 | 1.8 µM | 1.1 µM | > 50 µM | 54 µM | 44.8 µM | – |
| 5.3 µM | 9.2 µM | > 10 µM | – | – | COc1ccc(/C=C\c2cc(OC)c(OC)c(OC)c2)cc1OCc1ccc(CN2C[C@H](O)[C@@H](F)C2)cc1 | > 10 µM | 19.2 µM | 29 µM | 38 µM | 52 µM | – |
| 4.4 µM | 9.4 µM | > 10 µM | – | – | COc1ccc(/C=C\c2cc(OC)c(OC)c(OC)c2)cc1OCc1ccc(CNCCN(C)C)cc1 | 1.4 µM | 1.6 µM | 39 µM | 35 µM | > 100 µM | – |
| 4.8 µM | 7.3 µM | 4.6 µM | – | – | COc1ccc(/C=C\c2cc(OC)c(OC)c(OC)c2)cc1OCc1ccc(CN2CCCCC2C(=O)NCCN)cc1 (configuration not stated) | > 10 µM | 2.7 µM | > 50 µM | > 50 µM | 65.7 µM | – |
| 6.4 µM | > 10 µM | 7 µM | – | – | COc1ccc(/C=C\c2cc(OC)c(OC)c(OC)c2)cc1OCc1ccc(CN2CC[C@H](C(=O)O)C2)cc1 | > 10 µM | 12 µM | > 50 µM | > 50 µM | 38.6 µM | – |
| 1.1 µM | 2 µM | 4.7 µM | 202 µM | – | COc1ccc(/C=C\c2cc(OC)c(OC)c(OC)c2)cc1OCc1ccc(CN2CCCCC2C(=O)NCCNC(=O)OC(C)(C)C)cc1 (configuration not stated) | 1.9 µM | 15 µM | 48 µM | 28 µM | > 100 µM | – |
| 6.5 µM | > 10 µM | > 10 µM | – | – | COc1ccc(/C=C\c2cc(OC)c(OC)c(OC)c2)cc1OCc1ccc(CNC(C)(C)C(=O)O)cc1 | > 10 µM | > 20 µM | > 50 µM | > 50 µM | > 100 µM | – |
| 6.6 µM | 10.5 µM | > 10 µM | – | – | COc1ccc(/C=C\c2cc(OC)c(OC)c(OC)c2)cc1OCc1ccc(CN2CC[C@H](O)C2)cc1 | 7.2 µM | 5.9 µM | > 50 µM | 51 µM | 90 µM | – |
| 6.2 µM | > 10 µM | > 10 µM | – | – | COc1ccc(/C=C\c2cc(OC)c(OC)c(OC)c2)cc1OCc1ccc(CN2CC[C@@H](O)C2)cc1 | 6.9 µM | 8.9 µM | > 50 µM | 53 µM | > 100 µM | – |
| 3.1 µM | 14.2 µM | > 10 µM | – | – | COc1ccc(/C=C\c2cc(OC)c(OC)c(OC)c2)cc1OCc1ccc(CN2CCCCC2C(=O)O)cc1 (configuration not stated) | 5.4 µM | 10.2 µM | > 50 µM | > 50 µM | > 100 µM | – |
| 5.9 µM | 4.4 µM | 6.6 µM | – | – | COc1ccc(/C=C\c2cc(OC)c(OC)c(OC)c2)cc1OCc1ccc(CNCCO)cc1 | 1.2 µM | 0.8 µM | > 50 µM | 39 µM | 90.5 µM | – |
| 2.3 µM | 12.8 µM | > 10 µM | > 200 µM | – | COc1ccc(/C=C\c2cc(OC)c(OC)c(OC)c2)cc1OCc1ccc(CN2CC[C@@H](C(=O)O)C2)cc1 | 6.3 µM | > 20 µM | 27 µM | > 50 µM | > 100 µM | – |
